Published values of several laboratories.
Protocols differ between the studies behind these lines.

`O=C(NO)c1ccc(Cn2cnc3c(Nc4ccc(F)c(Cl)c4)ncnc32)cc1` gave an IC50 of 3.54 µM (HEL; cell growth or viability, MTT; 72 h).
The IC50 of `CN1C(=O)C(=O)c2cc3c(c4c2c1cc1ccccc14)OCO3` is reported as 44.6 µM (H69AR; cell growth or viability, MTT; 75 h).
The IC50 of `CCC(=CCc1c(O)cc2c(c1O)C(=O)C[C@@H](c1ccc(O)cc1)O2)CC` is reported as 22.8 µM (HeLa; cell growth or viability, MTT; 48 h).
`Cc1cc(NS(=O)(=O)c2ccc(NC(=O)/C(C#N)=C/c3ccncc3)cc2)no1` has an IC50 of over 200 µM (HSF; cell growth or viability, MTT; 48 h).
With `COc1cc(Cn2nc(-c3ccc(CO)o3)c3ccccc32)ccn1` the IC50 was over 46 µM (CC-LP-1; cell growth or viability, ATP luminescence).
`O=C(CSc1nc2ccccc2s1)N/N=C/c1ccc(OCC(=O)Nc2cccc([N+](=O)[O-])c2)cc1` has an IC50 of over 100 µM (HEL 299; cell growth or viability, MTS; 72 h).
For `O=c1[nH]cc(F)c(=O)[nH]1`, the IC50 was 76.9 µM (HSF; cell growth or viability, MTT; 48 h).
The IC50 of `NCc1ccc(-c2nn(Cc3ccccc3)c3ccccc23)o1` is reported as over 46 µM (CC-LP-1; cell growth or viability, ATP luminescence).
With `O=c1[nH]cc(F)c(=O)[nH]1` the IC50 was 15.2 µM (BGC-823; cell growth or viability, MTT; 48 h).
For `NCc1ccc(-c2nn(Cc3ccccn3)c3cccnc23)o1`, the IC50 was over 46 µM (CC-LP-1; cell growth or viability, ATP luminescence).
The IC50 of `Cc1cc2c(C(=O)O)cccc2n1-c1nc2c(c(NCc3ccccc3)n1)CCCN2` is reported as 0.9 µM (KMS-11; cell growth or viability; 72 h).
For `Nc1ccccc1NC(=O)c1ccc(Cn2cnc3c(Nc4ccc(Br)cc4F)ncnc32)cc1`, the IC50 was 0.39 µM (NB-4; cell growth or viability, MTT; 72 h).
`COc1cccc2c1C(=O)c1c(O)c3c(c(O)c1C2=O)C[C@@](O)(C(=O)CO)C[C@@H]3O[C@H]1C[C@H](N)[C@H](O)[C@H](C)O1` has an IC50 of 0.0818 µM (BGC-823; cell growth or viability; 96 h).
`OCc1ccc(-c2nn(Cc3ccncc3)c3ccccc23)o1` gave an IC50 of over 46 µM (CC-LP-1; cell growth or viability, ATP luminescence).
With `O=C(NO)c1ccc(Cn2cnc3c(Nc4cccc([N+](=O)[O-])c4)ncnc32)cc1` the IC50 was 2.07 µM (HEL; cell growth or viability, MTT; 72 h).
`O=C(CSc1nc2ccccc2s1)N/N=C/c1ccc(OCC(=O)Nc2cccc(Cl)c2)cc1` has an IC50 of over 100 µM (HEL 299; cell growth or viability, MTS; 72 h).
`Cc1ccc(S(=O)(=O)NC(=O)c2cc3ccccc3n2Cc2ccc(C3CC3)c3ccccc23)cc1` gave an IC50 of 2.61 µM (mouse BMDM; IL-1β release, inhibitor, ELISA; LPS-stimulated).
With `O=C(NO)c1ccc(Cn2cnc3c(Nc4ccc(Cl)cc4)ncnc32)cc1` the IC50 was 0.77 µM (HEL; cell growth or viability, MTT; 72 h).
`CONC(=O)c1cccc2c1cc(C)n2-c1nc2c(c(NCc3ccccc3)n1)CCCN2` gave an IC50 of 2.1 µM (KMS-11; cell growth or viability; 72 h).
`CS(=O)(=O)NCCCCN=C=S` gave an IC50 of 42.9 µM (HDFa; cell growth or viability, MTT; 24 h).
With `CN1CCN(c2ccc(Nc3c4ccccc4nc4ccccc34)cc2)CC1` the IC50 was 4.68 µM (SNU-449; cell growth or viability, imaging; 72 h).
`Cc1cc(NS(=O)(=O)c2ccc(NC(=O)/C(C#N)=C/c3ccc(N4CCCCC4)cc3)cc2)no1` gave an IC50 of over 200 µM (HSF; cell growth or viability, MTT; 48 h).
The IC50 of `COc1cccc(Cn2nc(-c3ccc(CO)o3)c3ccccc32)c1` is reported as over 46 µM (CC-LP-1; cell growth or viability, ATP luminescence).
`O=C(CSc1nc2ccccc2s1)N/N=C/c1ccc(OCC(=O)Nc2ccc(Br)cc2)cc1` has an IC50 of over 100 µM (HEL 299; cell growth or viability, MTS; 72 h).
For `C(=N\Nc1cc(N/N=C/c2ccc3ccccc3n2)ncn1)/c1ccc2ccccc2n1`, the IC50 was 12.3 µM (BGC-823; cell growth or viability, MTT; 48 h).
For `OCc1ccc(-c2nn(Cc3ccncc3)c3cccnc23)o1`, the IC50 was over 46 µM (CC-LP-1; cell growth or viability, ATP luminescence).
The IC50 of `CNC(=O)c1cc(Oc2ccc(NC(=O)Nc3ccc(Cl)c(C(F)(F)F)c3)cc2)ccn1` is reported as 6.37 µM (SNU-449; cell growth or viability, imaging; 72 h).
For `C(=N\Nc1cc(N/N=C/c2ccc3ccccc3n2)nc(-c2ccccc2)n1)/c1ccc2ccccc2n1`, the IC50 was 9.12 µM (BGC-823; cell growth or viability, MTT; 48 h).
`COc1ccc(Nc2ncnc3c2ncn3Cc2ccc(C(=O)NO)cc2)cc1` gave an IC50 of 0.8 µM (HEL; cell growth or viability, MTT; 72 h).
The IC50 of `C=CC(=O)N1CCC[C@@H](n2nc(-c3ccc(Oc4ccccc4)cc3)c3c(N)ncnc32)C1` is reported as over 0.5 µM (SU-DHL-6; cell growth or viability, resazurin; 72 h).
For `O=C(NO)c1ccc(Cn2cnc3c(Nc4ccc(Br)cc4F)ncnc32)cc1`, the IC50 was 1.41 µM (NB-4; cell growth or viability, MTT; 72 h).
`COc1cccc2c1C(=O)c1c(O)c3c(c(O)c1C2=O)C[C@@](O)(C(=O)CO)C[C@@H]3O[C@H]1C[C@H](N)[C@H](O)[C@H](C)O1` gave an IC50 of 0.2 µM (HeLa; cell growth or viability, MTT; 48 h).
`COc1ccc(Nc2ncnc3c2ncn3Cc2ccc(C(=O)Nc3ccccc3N)cc2)cc1` has an IC50 of 2.44 µM (NB-4; cell growth or viability, MTT; 72 h).
`COc1ccccc1Cn1nc(-c2ccc(CO)o2)c2ccccc21` gave an IC50 of about 46 µM (CC-LP-1; cell growth or viability, ATP luminescence).
The IC50 of `Nc1ccccc1NC(=O)c1ccc(Cn2cnc3c(Nc4ccc(Cl)cc4)ncnc32)cc1` is reported as 0.73 µM (NB-4; cell growth or viability, MTT; 72 h).
For `OCc1ccc(-c2nn(Cc3ccccc3)c3ccccc23)o1`, the IC50 was over 46 µM (CC-LP-1; cell growth or viability, ATP luminescence).
